# Experimental data from publication PMC5776616 (Experimental and Therapeutic Medicine, 2017).
# Where no end group is shown, it is not given here.
# Assays:
# [1] = tested on: multi-species biofilm of luc-ldh reporter strain of S. mutans, S. gordonii ATCC-10558 and S. sanguis ATCC-49295; assay: Multi-species biofilm; assay type: cell-based; conditions: for growth of S. gordonii and S. sanguis in multi-species biofilm: 5 min after treatment, peptide 128 µg/ml; for relative strength of effect on S. mutans in multi-species biofilm (ranking): order in words: strongest effects, followed by, then, Fig. 2B
# Summary of the method: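 Mid-log cultures were adjusted to 1×10^7 CFU/ml in BHI with 0.5% sucrose (S. mutans luc-ldh reporter), 0.5% glucose (S. gordonii) or 0.5% mannose (S. sanguis). Wells were spun and grown anaerobically 4 h at 37°C into biofilm. Peptide in PBS was added at a final 128 µg/ml, then replaced with sugar-containing BHI. OD600 was read at 5–120 min, and S. mutans RLU after adding 1 mM D-luciferin. Groups were compared by one-way ANOVA.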
# S. mutans UA 159 [2] = assay: MIC by broth microdilution, planktonic S. mutans UA159; assay type: cell-based, Streptococcus mutans; conditions: for MICs against the S. mutans strains: range over both S. mutans strains (UA159 and GS-5); for increase of antibacterial activity against S. mutans compared with hLF1-11 alone: planktonic S. mutans, from MICs
# Summary of the method: (§1)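 Strains were grown anaerobically overnight in BHI at 37°C, diluted 1:20 and grown anaerobically 2.5 h to mid-log phase. Two-fold serial peptide dilutions in BHI were set up in 96-well round-bottom plates, and the final inoculum was 1×10^5 CFU/ml. The MIC was reported as the median of at least three independent experiments.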
# S. gordonii ATCC-10558 = assay: MIC by broth microdilution, planktonic S. gordonii; assay type: cell-based, Streptococcus gordonii
# Summary of the method: as §1
# S. sanguis ATCC-49295 = assay: MIC by broth microdilution, planktonic S. sanguis; assay type: cell-based, Streptococcus sanguis
# Summary of the method: as §1
# S. mutans UA 159 [3] = assay: Differential protein expression; assay type: cell-based, Streptococcus mutans
# Summary of the method: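 Mid-log S. mutans UA 159 (BHI, anaerobic, 1×10^6 CFU/ml) was exposed to test peptide at 20 µg/ml or an equal volume of sterile water, anaerobically at 37°C for 1 h. Cells were pelleted at 4°C and lysed with lysozyme plus protease inhibitors, on ice with sonication. Protein was cleaned, quantified and CyDye minimal-labelled. Spots were identified by positive-ion reflection MALDI-TOF-MS over m/z 700–4,000.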
# [4] = S. mutans UA 159, C11H 20 µg/ml 1 h vs water control, gi|24379038
Sequence,growth of S. gordonii and S. sanguis in multi-species biofilm [1],MICs against the S. mutans strains (S. mutans UA 159 [2]; planktonic) [µg/mL],relative strength of effect on S. mutans in multi-species biofilm (ranking) [1],increase of antibacterial activity against S. mutans compared with hLF1-11 alone (S. mutans UA 159 [2]),other results
"GRRRRSVQWCA [hLF1-11, reference compound]",not affected,37.33 to 48.00,,,
LSTFFRLFN [C12],not affected,,,,MIC against S. mutans (S. mutans UA 159 [2]; planktonic): > 256 µg/mL; MIC against S. gordonii (S. gordonii ATCC-10558): > 256 µg/mL; MIC against S. sanguis (S. sanguis ATCC-49295): > 256 µg/mL
LSTFFRLFNGRRRRSVQWCA [C12H],not affected,10.67 to 13.33,strongest effects,3–4 times,
LSTFFRLFNRSFTQGRRRRSVQWCA [C14H],not affected,10.67 to 13.33,,3–4 times,
STFFRLFNRSFTQGRRRRSVQWCA [C13H],not affected,10.67 to 13.33,,3–4 times,
TFFRLFNRGRRRRSVQWCA [C8H],not affected,10.67 to 13.33,then,3–4 times,
TFFRLFNRSFTGRRRRSVQWCA [C11H],not affected,10.67 to 13.33,strongest effects,3–4 times,"Average ration: Heat shock protein GrpE (HSP-70 cofactor) (master no. 1781) (S. mutans UA 159 [3]; S. mutans UA 159, C11H 20 µg/ml 1 h vs water control, gi|24378605): −4.2; Average ration: NAD synthetase (master no. 1628) (S. mutans UA 159 [3]; S. mutans UA 159, C11H 20 µg/ml 1 h vs water control, gi|24378953): −4.12; Average ration: Putative cell division A protein DivIV (master no. 1355) (S. mutans UA 159 [3]; [4]): −8; Average ration: Putative cell division protein DivIVA (master no. 1327) (S. mutans UA 159 [3]; [4]): −11.09; Average ration: Putative cell division protein DivIVA (master no. 1341) (S. mutans UA 159 [3]; [4]): −5.58; Average ration: Putative 40K cell wall protein precursor (master no. 654) (S. mutans UA 159 [3]; S. mutans UA 159, C11H 20 µg/ml 1 h vs water control, gi|24379086): −4.75; Average ration: Branch ed-chain amino acid aminotransferase (master no. 1241) (S. mutans UA 159 [3]; S. mutans UA 159, C11H 20 µg/ml 1 h vs water control, gi|24379628): −5.4; Average ration: Orotate phosphoribo-syltransferase (master no. 2141) (S. mutans UA 159 [3]; S. mutans UA 159, C11H 20 µg/ml 1 h vs water control, gi|24379645): −4.63; Average ration: Putative dTDP-4-keto-L-rhamnose reductase (master no. 2068) (S. mutans UA 159 [3]; S. mutans UA 159, C11H 20 µg/ml 1 h vs water control, gi|24379857): −5.54; Average ration: Ribosome recycling factor (master no. 2072) (S. mutans UA 159 [3]; S. mutans UA 159, C11H 20 µg/ml 1 h vs water control, gi|24380004): −4.7; Average ration: Hypothetical protein SMU.1716c (master no. 2188) (S. mutans UA 159 [3]; S. mutans UA 159, C11H 20 µg/ml 1 h vs water control, gi|24380090): −6.14; Average ration: Putative trans-2-enoyl-ACP reductase (master no. 1551) (S. mutans UA 159 [3]; S. mutans UA 159, C11H 20 µg/ml 1 h vs water control, gi|24380114): −4.34; Average ration: Hypothetical protein SMU.1760c (master no. 1506) (S. mutans UA 159 [3]; S. mutans UA 159, C11H 20 µg/ml 1 h vs water control, gi|24380128): −5.93; Average ration: Hypothetical protein SMU.1789c (master no. 1576) (S. mutans UA 159 [3]; S. mutans UA 159, C11H 20 µg/ml 1 h vs water control, gi|24380155): −6.04; Average ration: Elongation factor P (master no. 2035) (S. mutans UA 159 [3]; S. mutans UA 159, C11H 20 µg/ml 1 h vs water control, gi|24380208): −4.19; Average ration: Single-strand DNA-binding protein (master no. 2334) (S. mutans UA 159 [3]; S. mutans UA 159, C11H 20 µg/ml 1 h vs water control, gi|24380219): −5.37; Average ration: Inositol-5 monophosphate dehydrogenase (master no. 824) (S. mutans UA 159 [3]; S. mutans UA 159, C11H 20 µg/ml 1 h vs water control, gi|24380485): −12.84; 21 protein spots with a mean change ratio of 1.5 (S. mutans UA 159 [3]; S. mutans UA 159, C11H 20 µg/ml, 1 h): downregulated"
